The source made the active and inactive calls. No cut-off for these calls is given here.

Results on two compounds are retold here after ChEMBL document CHEMBL5338772, “Stereochemical Control of Splice Modulation in FD-895 Analogues” (J Med Chem, 2023).

Data set [1] relates to SF3A1 pre-mRNA. As to the kind of experiment: Modulation of splicing in SF3A1 pre-mRNA in human HCT-116 cells assessed as intron 6 retention level at 750 nM incubated for 4 hrs by qRT-PCR analysis. The data set is classed as functional, cell-based. The conditions noted are these: filed as modulator. Background: Real-time PCR tracks product formation cycle by cycle.
Data set [2] has as its system SF3A3 pre-mRNA. Description: Modulation of splicing in SF3A3 pre-mRNA in human HCT-116 cells assessed as intron 5 retention level at 750 nM incubated for 4 hrs by qRT-PCR analysis. The data set is classed as functional, cell-based. The following applies: filed as modulator.
In data set [3] the test system is DNAJB1 pre-mRNA. As to the kind of experiment: Modulation of splicing in DNAJB1 pre-mRNA in human HCT-116 cells assessed as intron 2 retention level at 750 nM incubated for 4 hrs by qRT-PCR analysis. The data set is classed as functional, cell-based. The following applies: filed as modulator.
The nature of data set [4]: Cytotoxicity against human HCT-116 cells assessed as cell growth inhibition incubated for 72 hrs by MTS assay. The data set is classed as toxicity, cell-based. The method, boiled down: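 HCT-116 cells (ATCC; split every other day, no more than five generations, mycoplasma-tested) plated at 5 × 10³ cells/well in supplemented McCoy's 5a and grown 24 h at 37 °C, 5% CO₂. Compound added from DMSO (0.5% DMSO final) for 72 h. Cells washed with PBS, MTS reagent added for 2 h at 37 °C, A490 read against A690. GI₅₀ fitted from dose curves of 3 biological replicates.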
A general note: Tetrazolium assays rely on reduction of a dye to a coloured formazan, in cell work by metabolically active cells.

The test system of data set [5] is HCT-116. Description: Cytotoxicity against human HCT-116 cells assessed as reduction in cell viability at 750 nM incubated for 4 hrs by MTS assay. The data set is classed as toxicity, cell-based. The following applies: hct-116, 4 h, 0.75 µM.
Data set [6] deals with SF3B2 pre-mRNA. As to the kind of experiment: Modulation of splicing in SF3B2 pre-mRNA in human HCT-116 cells assessed as intron 10 retention level at 750 nM incubated for 4 hrs by qRT-PCR analysis. The data set is classed as functional, cell-based. The following applies: filed as modulator. The method, boiled down:
(§1)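 HCT-116 cells in supplemented McCoy's 5a, compound added from DMSO stock to a final 0.5% DMSO, 4 h at a single standardized concentration per analogue. Total RNA isolated and DNase-treated (1 µg). qPCR used 2.5 µM each primer on 5 ng cDNA, 40 cycles. Intron retention was computed by the 2^-CT method relative to GAPDH and expressed versus untreated cells set to 1.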

The subject of data set [7] is AURKA pre-mRNA. Description: Modulation of splicing in AURKA pre-mRNA in human HCT-116 cells assessed as effect on exon 4 skipping at 750 nM incubated for 4 hrs by qRT-PCR analysis. The data set is classed as functional, cell-based. The conditions noted are these: filed as modulator.
Data set [8] deals with SF3B1 pre-mRNA. As to the kind of experiment: Modulation of splicing in SF3B1 pre-mRNA in human HCT-116 cells assessed as intron 13 retention level at 750 nM incubated for 4 hrs by qRT-PCR analysis. The conditions noted are these: filed as modulator. The data set is classed as functional, cell-based. The method, boiled down:
as §1

Data set [9] deals with SF3A1 pre-mRNA. Description: Modulation of splicing in SF3A1 pre-mRNA in human HCT-116 cells assessed as intron 6 retention level at 9 uM incubated for 4 hrs by qRT-PCR analysis. The data set is classed as functional, cell-based. The conditions noted are these: filed as modulator.
For data set [10], the system named is SF3B1 pre-mRNA. Description: Modulation of splicing in SF3B1 pre-mRNA in human HCT-116 cells assessed as intron 13 retention at 100 to 500 nM incubated for 24 hrs by qRT-PCR analysis. The data set is classed as functional, cell-based. The following applies: dose 100-500 nM. The method, boiled down:
(§2)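 HCT-116 cells in supplemented McCoy's 5a with 0.5% final DMSO were treated for 24 h at 100, 250 or 500 nM. Total RNA isolated and DNase-treated (1 µg). qPCR used 2.5 µM each primer on 5 ng cDNA, 40 cycles. Intron retention was computed by the 2^-CT method relative to GAPDH and expressed versus untreated cells set to 1.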

In data set [11] the test system is DNAJB1 pre-mRNA. Description: Modulation of splicing in DNAJB1 pre-mRNA in human HCT-116 cells assessed as intron 2 retention level at 9 uM incubated for 4 hrs by qRT-PCR analysis. The data set is classed as functional, cell-based. The following applies: filed as modulator.
In data set [12] the test system is SF3B2 pre-mRNA. Description: Modulation of splicing in SF3B2 pre-mRNA in human HCT-116 cells assessed as intron 10 retention at 100 to 500 nM incubated for 24 hrs by qRT-PCR analysis. The conditions noted are these: dose 100-500 nM. The data set is classed as functional, cell-based. The method, boiled down:
as §2

Data set [13] concerns SF3A3 pre-mRNA. As to the kind of experiment: Modulation of splicing in SF3A3 pre-mRNA in human HCT-116 cells assessed as intron 5 retention at 100 to 500 nM incubated for 24 hrs by qRT-PCR analysis. The data set is classed as functional, cell-based. The following applies: dose 100-500 nM. The method, boiled down: (§3)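 HCT-116 cells in supplemented McCoy's 5a with 0.5% DMSO, treated 24 h at 100, 250 or 500 nM; untreated cells as control. Total RNA isolated, 1 µg DNase I-treated, reverse transcribed. qPCR on 5 ng cDNA with 2.5 µM each primer, 40 cycles of 95 °C 30 s, 55 °C 60 s, 72 °C 60 s. Splice-event primers for intron retention or exon skipping; SF2 primers measure total expression. 2^-CT method relative to GAPDH, untreated set at 1.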

Data set [14] has as its system SF3B1 pre-mRNA. Description: Modulation of splicing in SF3B1 pre-mRNA in human HCT-116 cells assessed as intron 13 retention level at 9 uM incubated for 4 hrs by qRT-PCR analysis. The data set is classed as functional, cell-based. The conditions noted are these: filed as modulator. The method, boiled down: as §1
Data set [15] deals with HCT-116. As to the kind of experiment: Upregulation of PLK-1 mRNA expression in human HCT-116 cells at 100 to 500 nM incubated for 24 hrs by qRT-PCR analysis. The data set is classed as functional, cell-based. The conditions noted are these: dose 100-500 nM. The method, boiled down: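 24 h treatment of HCT-116 cells at 100, 250 or 500 nM, 0.5% final DMSO in supplemented McCoy's 5a. RNA isolated, DNase-treated, then qRT-PCR with 2.5 µM each primer on 5 ng cDNA. Levels by the 2^-CT method relative to GAPDH, normalized to untreated cells at 1.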

Data set [16] has as its system HCT-116. As to the kind of experiment: Modulation of splicing in MCL-1L pre-mRNA in human HCT-116 cells assessed as intron 5 retention at 100 to 500 nM incubated for 24 hrs by qRT-PCR analysis. The data set is classed as functional, cell-based. The following applies: dose 100-500 nM. The method, boiled down:
as §3

The subject of data set [17] is AURKA pre-mRNA. Description: Modulation of splicing in AURKA pre-mRNA in human HCT-116 cells assessed as effect on exon 4 skipping at 9 uM incubated for 4 hrs by qRT-PCR analysis. The conditions noted are these: filed as modulator. The data set is classed as functional, cell-based.
Data set [18] concerns HCT-116. As to the kind of experiment: Cytotoxicity against human HCT-116 cells assessed as reduction in cell viability at 500 nM incubated for 24 hrs by MTS assay. The data set is classed as toxicity, cell-based. The conditions noted are these: hct-116, 24 h, 0.5 µM. The method, boiled down: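 HCT-116 cells plated at 5 × 10³ cells/well in supplemented McCoy's 5a and grown 24 h at 37 °C, 5% CO₂. Compound given at 500 nM, the top dose of the 24 h splicing series, in 0.5% DMSO for 24 h. Cells washed with PBS, MTS reagent added for 2 h at 37 °C, A490 read against A690.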

Data set [19] deals with DNAJB1 pre-mRNA. Description: Modulation of splicing in DNAJB1 pre-mRNA in human HCT-116 cells assessed as intron 2 retention at 100 to 500 nM incubated for 24 hrs by qRT-PCR analysis. The data set is classed as functional, cell-based. The following applies: dose 100-500 nM. The method, boiled down:
as §3

The subject of data set [20] is SF3B2 pre-mRNA. As to the kind of experiment: Modulation of splicing in SF3B2 pre-mRNA in human HCT-116 cells assessed as intron 10 retention level at 9 uM incubated for 4 hrs by qRT-PCR analysis. The data set is classed as functional, cell-based. The following applies: filed as modulator. The method, boiled down: as §1
In data set [21] the test system is HCT-116. As to the kind of experiment: Cytotoxicity against human HCT-116 cells assessed as reduction in cell viability at 9 uM incubated for 4 hrs by MTS assay. The data set is classed as toxicity, cell-based. The conditions noted are these: hct-116, 4 h.
Data set [22] relates to SF3A3 pre-mRNA. Description: Modulation of splicing in SF3A3 pre-mRNA in human HCT-116 cells assessed as intron 5 retention level at 9 uM incubated for 4 hrs by qRT-PCR analysis. The data set is classed as functional, cell-based. The conditions noted are these: filed as modulator. The method, boiled down:
as §1

Data set [23] relates to SF3A1 pre-mRNA. As to the kind of experiment: Modulation of splicing in SF3A1 pre-mRNA in human HCT-116 cells assessed as intron 6 retention at 100 to 500 nM incubated for 24 hrs by qRT-PCR analysis. The data set is classed as functional, cell-based. The conditions noted are these: dose 100-500 nM. The method, boiled down: as §3

For `CC[C@H](OC)[C@@H](C)[C@H]1O[C@@H]1[C@@H](OC)[C@H](C)/C=C/C=C(\C)[C@H]1OC(=O)C[C@H](O)CC[C@@](C)(O)[C@@H](OC(C)=O)/C=C/[C@@H]1C`, the Activity is > 3 in the data set with SF3A1 pre-mRNA [1]; < 3 with SF3A3 pre-mRNA [2]; > 3 with DNAJB1 pre-mRNA [3]; “Non-Toxic” in the data set on HCT-116 [5]; > 3 with SF3B2 pre-mRNA [6]; < 3 in the data set on SF3B1 pre-mRNA [8]. In addition, the GI50 (commonly the concentration at which growth is held to half of that of the control) at 72 h in data set [4] amounted to 40.5 nM. Moreover, in the data set with AURKA pre-mRNA [7], the outcome was Active.
With `CC[C@H](OC)[C@@H](C)[C@@H]1O[C@H]1[C@@H](O)[C@H](C)/C=C/C=C(\C)[C@H]1OC(=O)C[C@H](O)CC[C@@](C)(O)[C@@H](OC(C)=O)/C=C/[C@@H]1C`, the Activity in the data set with SF3A1 pre-mRNA [9] was > 3; with DNAJB1 pre-mRNA [11], > 3; in the data set on SF3B1 pre-mRNA [14], < 3; with HCT-116 [18] it was “Non-Toxic”; with SF3B2 pre-mRNA [20], > 3; in the data set on HCT-116 [21] it was “Non-Toxic”. The Activity in the data set with SF3A3 pre-mRNA [22] is < 3. Moreover, the outcome in the data set with SF3B1 pre-mRNA [10], with SF3B2 pre-mRNA [12], in the data set on SF3A3 pre-mRNA [13], with HCT-116 [16], in the data set on DNAJB1 pre-mRNA [19] and in the data set on SF3A1 pre-mRNA [23] was inactive. The outcome with HCT-116 [15] and in the data set with AURKA pre-mRNA [17] was Active. The 50% growth inhibitory concentration (GI50) at 72 h in [4] came to 470 nM.
